Sampled rows, rich in hits. Any-hit rate of the full collection: about 2.9%.
RanGTP-Impb inh: inhibitors of RanGTP-importin-beta interaction, primary screen, biochemical, FRET, CFP-Ran, YFP-importin-beta, homogeneous; AID 2216, 2009; Ran GTPase (GTP-bound) - importin-beta complex; cell-free CFP-Ran/YFP-importin-beta FRET ratio; inhibition, % (concentration not given with the values); 300,000 compounds, 1.1% hits;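 active = more than half of the replicate wells show a fall in the fluorescence ratio signal beyond about 16%, limit read from the data, passing the limit was not always enough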;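 also: 0% = DMSO wells and 100% = Ran loaded with GDP instead of GTP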
M18AAP inhibitor: PfM18AAP inhibitors, malaria aminopeptidase, primary screen, biochemical, QFRET, recombinant enzyme; H-Glu-NHMec fluorogenic cleavage; AID 1822, 2009; M18 aspartyl aminopeptidase (Plasmodium falciparum 3D7); inhibition, % at 7.35 µM; 290,000 compounds, 1.2% hits;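 active = inhibition above the campaign mean inhibition over all tested compounds plus 3 SD, cut at about 28% in these data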;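 also: 0% = plate median of test compound wells and 100% = 2 mM ZnCl2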
RBBP9 inh: human RBBP9 inhibitors, primary screen, biochemical, fluorescence polarization, FP-Rh probe, HTS | inhibition, % at 7.94 µM | 220,000 compounds, 0.2% hits | Serine hydrolase RBBP9 (Homo sapiens), O75884 | AID 1515, 2009 | recombinant RBBP9;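 active = inhibition above the campaign mean of all tested compounds plus 3 SD, cut at about 14% in these data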;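 also: plate controls were DMSO wells with RBBP9 for no effect and wells lacking RBBP9 protein for full effect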
Target sequence (O75884 whole entry, looked up): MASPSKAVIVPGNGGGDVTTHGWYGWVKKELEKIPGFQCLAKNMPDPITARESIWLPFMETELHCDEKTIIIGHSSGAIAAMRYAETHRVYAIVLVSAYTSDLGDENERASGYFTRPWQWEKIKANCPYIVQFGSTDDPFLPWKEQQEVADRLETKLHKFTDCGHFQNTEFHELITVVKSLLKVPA
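Controls: DMSO-treated enzyme wells and wells lacking RBBP9 | Material: RBBP9 protein | Technique: Fluorescence polarization | Replication: Single well per compound, no replicates | Buffer or medium: Tris-NaCl-Pluronic buffer, pH 8.0 | Timing: 30 min compound preincubation, 45 min probe labeling, 25 °C | Read-out basis: Percent inhibition from mP, scaled between DMSO and no-protein wells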
Hck-Nef inh: inhibitors of Nef-activated human Hck kinase, primary screen, biochemical, Z-Lyte FRET, 384-well, Hck-YEEI; Recombinant Hck-YEEI plus Nef, Z-Lyte FRET kinase assay; 220,000 compounds, 0.68% hits; AID 463187, 2010; inhibition, % at 20 µM;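 active = Hck-Nef kinase inhibition above about 50%, limit read from the data; inactive = inhibition below that limit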;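 also: 0% = DMSO with Hck plus Nef and 100% = Hck alone without Nef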
Target sequence (P08631 whole entry, looked up): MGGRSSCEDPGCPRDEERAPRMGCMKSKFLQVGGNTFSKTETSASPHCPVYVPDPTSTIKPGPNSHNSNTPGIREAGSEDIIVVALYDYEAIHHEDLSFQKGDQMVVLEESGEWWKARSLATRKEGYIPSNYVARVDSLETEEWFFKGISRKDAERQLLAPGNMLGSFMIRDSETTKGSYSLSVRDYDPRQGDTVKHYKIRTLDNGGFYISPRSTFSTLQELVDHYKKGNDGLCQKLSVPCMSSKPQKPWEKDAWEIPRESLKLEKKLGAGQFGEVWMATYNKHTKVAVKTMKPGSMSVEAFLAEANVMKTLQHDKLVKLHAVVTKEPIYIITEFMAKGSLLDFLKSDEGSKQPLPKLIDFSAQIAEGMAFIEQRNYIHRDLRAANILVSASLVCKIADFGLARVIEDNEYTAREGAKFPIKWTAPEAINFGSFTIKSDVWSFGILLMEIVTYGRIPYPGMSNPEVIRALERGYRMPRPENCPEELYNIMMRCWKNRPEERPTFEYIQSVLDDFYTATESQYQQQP
Runt-CBFb FRET: inhibitors of RUNX1 Runt–CBFb binding, primary screen, biochemical, FRET, Cerulean-Runt, Venus-CBFb, uHTS | Runt-related transcription factor 1 (Homo sapiens) + Core-binding factor subunit beta … | Cerulean-Runt/Venus-CBFb FRET ratio 530/480, 1 h | inhibition, % at 20 µM | 220,000 compounds, 0.46% hits;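 active = inhibition over about 50% at 20 µM in the single-dose screen, limit read from the data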;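 also: 0% = DMSO wells and 100% = excess unlabeled CBFb competitor control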
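test system = Cerulean-tagged RUNX1 Runt domain (FRET donor) fusion protein | reagent = Venus-CBFb binding partner, 100 nM | incubation = protein complex preformed 1 h, compound exposure 1 h, room temperature, dark | detection = FRET fluorescence | read-out basis = loss of energy transfer signal | controls = 5 µM unlabeled CBFb as full-inhibition high control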
Runt-SMMHC FRET: inhibitors of RUNX1 Runt–CBFb-SMMHC binding, primary screen, biochemical, FRET, Cerulean-Runt, Venus-CBFb-SMMHC, uHTS; Runt-related transcription factor 1 (Homo sapiens) + Core-binding factor subunit beta …; 220,000 compounds, 0.74% hits; AID 1434, 2008; Cerulean-Runt/Venus-CBFb-SMMHC FRET ratio 530/480, 1 h; inhibition, % at 20 µM;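 active = mean inhibition across duplicate retests at 20 µM reaching about 50%, limit read from the data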;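 also: 0% = DMSO wells and 100% = wells with excess untagged CBFb-SMMHC; inhibitors lower the FRET ratio by blocking Runt binding to CBFb-SMMHC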
Hck-Nef confirm: retest of Hck:Nef kinase inhibitor hits, confirmation, biochemical, Z-Lyte FRET, 384-well, p-Tyr peptide counterscreen | calls only at 10 µM | shares compounds with Hck-Nef inh | 1,300 compounds, 28% hits | Recombinant Hck-YEEI:Nef, Z-Lyte FRET kinase assay;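 active = average inhibition of at least 50%, with Z-scores no higher than 3 in both the phospho-tyrosine peptide and fluorescence counterscreens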
Starred values were filed as active, the others as inactive.

What do the screens show for `CCn1c(/C=C/c2c(C)[nH]c3ccccc23)nc2ccccc2c1=O`?
RanGTP-Impb inh: -25.7; M18AAP inhibitor: -2.7; RBBP9 inh: 1.1; Hck-Nef inh: 3.4; Runt-CBFb FRET: 19.0; Runt-SMMHC FRET: 59.0*

Results for Cc1ccc(C(C(=O)NC2CCCC2)N(C(=O)CCC(=O)Nc2cc(C)on2)c2ccccc2)cc1 (stereo unspecified) ?
RanGTP-Impb inh: inconclusive; M18AAP inhibitor: -3.0; RBBP9 inh: -2.2; Hck-Nef inh: 4.0; Runt-CBFb FRET: -1.2; Runt-SMMHC FRET: -7.3

How did Cc1ccc(-c2csc(Nc3ccc(C(=O)O)cc3)[n+]2Cc2ccccc2)cc1 do in these assays?
RanGTP-Impb inh: 5.9; M18AAP inhibitor: 2.1; RBBP9 inh: -2.8; Hck-Nef inh: 85.2*; Runt-CBFb FRET: -5.9; Runt-SMMHC FRET: -16.2; Hck-Nef confirm: active

What do the screens show for `CCCn1nc(NC(=O)c2ccncc2)c2cc3ccccc3nc21`?
RanGTP-Impb inh: 6.1; M18AAP inhibitor: 0.8; RBBP9 inh: 0.8; Hck-Nef inh: 6.1; Runt-CBFb FRET: 3.0; Runt-SMMHC FRET: 13.9

Results for CC[C@H](CO)Nc1nc(Nc2cccc(Cl)c2)c2ncn(C(C)C)c2n1 ?
RanGTP-Impb inh: -1.1; Hck-Nef inh: 110.0*; Runt-CBFb FRET: 1.7; Runt-SMMHC FRET: -1.5; Hck-Nef confirm: active

What do the screens show for `CC1C2(C)OCC(C#N)(C(=N)O2)C1(C#N)C#N` (stereo unspecified)?
RanGTP-Impb inh: 7.4; M18AAP inhibitor: -7.0; RBBP9 inh: -5.0; Hck-Nef inh: 8.3; Runt-CBFb FRET: 21.4; Runt-SMMHC FRET: 51.2*

What do the screens show for `Cc1ccc(S(=O)(=O)/N=C2/C=C(Sc3ncn[nH]3)C(=O)c3ccccc32)cc1`?
M18AAP inhibitor: 51.2*; RBBP9 inh: 0.6; Hck-Nef inh: 4.9; Runt-CBFb FRET: 14.1; Runt-SMMHC FRET: 42.9

Results for Cc1cccc(NC(=O)CN2C(=O)N/C(=C\c3ccc(-c4cccc(C(=O)O)c4)o3)C2=O)c1 ?
RanGTP-Impb inh: 25.6*; M18AAP inhibitor: 3.9; RBBP9 inh: -0.3; Hck-Nef inh: 80.1*; Runt-CBFb FRET: 85.3*; Runt-SMMHC FRET: 80.2*

Results for CCNC(=O)c1cc2c(=O)n3cccc(C)c3nc2n(Cc2ccc(C)cc2)c1=N ?
RanGTP-Impb inh: active; M18AAP inhibitor: 4.6; RBBP9 inh: 3.0; Hck-Nef inh: 70.7*; Runt-CBFb FRET: 11.1; Runt-SMMHC FRET: 41.0

What do the screens show for `COc1ccc(C2=NN(c3ccccc3)C(c3ccc(OC)c(OC)c3)C2)cc1` (stereo unspecified)?
RanGTP-Impb inh: 1.5; M18AAP inhibitor: 10.5

What do the screens show for `CCOC(=O)Cc1c(C)c2ccc(N(CC)CC)cc2oc1=O`?
RanGTP-Impb inh: 130.5*; M18AAP inhibitor: 6.5; RBBP9 inh: -7.6; Hck-Nef inh: 106.6*; Runt-CBFb FRET: 9.9; Runt-SMMHC FRET: 46.5

Results for O=Cc1cc(N=Nc2ccccc2Cl)ccc1O ?
RanGTP-Impb inh: -4.4; M18AAP inhibitor: 1.4; RBBP9 inh: 3.9; Hck-Nef inh: 56.6*; Runt-CBFb FRET: -5.3; Runt-SMMHC FRET: -2.8; Hck-Nef confirm: active

Results for COc1ccccc1N1CCN(C(=O)c2cc3c(=O)n4cccc(C)c4nc3s2)CC1 ?
RanGTP-Impb inh: 31.0*; M18AAP inhibitor: 4.4

What do the screens show for `NC(=O)c1nn(-c2ccc(Oc3ccccc3)cc2)c(=O)cc1O`?
RanGTP-Impb inh: -3.0; M18AAP inhibitor: 0.1; RBBP9 inh: -9.8; Hck-Nef inh: 82.2*; Runt-CBFb FRET: -0.9; Runt-SMMHC FRET: 13.5; Hck-Nef confirm: active

Results for COc1ccccc1C1CC(c2cccs2)=Nc2ccccc2S1 (stereo unspecified) ?
RanGTP-Impb inh: 4.0; M18AAP inhibitor: 12.3; RBBP9 inh: -5.5; Hck-Nef inh: -2.3; Runt-CBFb FRET: 33.0; Runt-SMMHC FRET: 5.3

Results for O=C(Nc1ccccc1Cl)c1ccc(-c2ccccn2)s1 ?
RanGTP-Impb inh: -4.9; M18AAP inhibitor: -9.4; RBBP9 inh: 2.1; Hck-Nef inh: 3.2; Runt-CBFb FRET: 0.0; Runt-SMMHC FRET: 0.6

What do the screens show for `O=C(NC1CC1)C1CC(=O)N(c2cccc(Cl)c2Cl)C1` (stereo unspecified)?
RanGTP-Impb inh: -1.5; M18AAP inhibitor: 2.6

How did Nc1ccc(C#Cc2ccc3sc4ccccc4c(=O)c3c2)cc1 do in these assays?
RanGTP-Impb inh: -2.1

What do the screens show for `CCN1CCN(Cc2ccc(NC(=O)c3ccc(C)c(NC(=O)c4cccc(-c5cn[nH]c(=O)c5)c4)c3)cc2C(F)(F)F)CC1`?
RanGTP-Impb inh: -1.1; M18AAP inhibitor: -5.8

Results for COc1cc2c(C(=O)Nc3ccc4c(c3)OCO4)cn(CC(C)C)c(=O)c2cc1OC ?
RanGTP-Impb inh: 22.4*; M18AAP inhibitor: 2.6; RBBP9 inh: -7.3; Hck-Nef inh: 8.3; Runt-CBFb FRET: -14.4; Runt-SMMHC FRET: 1.3

How did CCOc1cc(/C=N/N=C2/NC(=O)C(CC(=O)O)S2)ccc1OCc1ccc(Cl)cc1Cl (stereo unspecified) do in these assays?
RanGTP-Impb inh: 0.9; M18AAP inhibitor: 1.6; RBBP9 inh: -6.2; Hck-Nef inh: 53.7*; Runt-CBFb FRET: 5.1; Runt-SMMHC FRET: -16.3; Hck-Nef confirm: inactive

What do the screens show for `O=S(=O)(Cc1ccccc1)N1CCN(Cc2ccc3c(c2)OCO3)CC1`?
RanGTP-Impb inh: 158.5*; M18AAP inhibitor: -20.6; RBBP9 inh: -5.1; Hck-Nef inh: -0.1; Runt-CBFb FRET: 0.7; Runt-SMMHC FRET: -1.7
